In ChEMBL document CHEMBL2390852, “Anti-influenza active and low toxic N-phenyl-substituted β-amidoamidines structurally related to natural antibiotic amidinomycin” (Bioorg Med Chem Lett, 2013):
Activity calls are given as the source filed them. No cut-off for these calls is given here.

Columns and labels:
[1] = test system: influenza A virus A/St. Petersburg/34/72 (H3N2); test: Therapeutic index, ratio of CC50 for dog MDCK cells to EC50 for 100 infective dose of influenza A virus A/St. Petersburg/34/72 (H3N2; type: cell-based; settings: read-out: Ratio CC50/EC50
[2] = Acute toxicity in sc dosed Balb/c mouse after 5 days; type: organism-based; settings: in vivo
Method in brief: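 Male Balb/c mice, four per group, given single SC doses rising from 1000 to 4000 mg/kg in 500 mg/kg steps, in saline/DMSO 4:1 (200 µL total). LD50 was taken as the dose giving 50% mortality, with toxicity estimated in a 5 days test.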

Influenza A virus [3] = test: Antiviral activity against influenza A virus A/St. Petersburg/34/72 (H3N2) infected in dog MDCK cells using chicken erythrocytes by hemadsorption assay; type: functional, organism-based
Method in brief: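 Hemadsorption of chicken erythrocytes was used alongside the CPE read-out on infected MDCK cells after 48 h compound incubation at 37 °C in 5% CO2. The results of the two assays were averaged.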

Influenza A virus [4] = test: Antiviral activity against 100 infective dose of influenza A virus A/St. Petersburg/34/72 (H3N2) infected in dog MDCK cells assessed as virus-induced cytopathic effect after 48 hrs; type: functional, organism-based
Method in brief: (§1)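 MDCK cells in maintenance medium were infected with 1 infective dose or 100 doses, where 1 dose induced 50 3% cell death under standard conditions. Cells were incubated with compound at various concentrations for 48 h at 37 °C in 5% CO2. CPE was scored against cell and virus controls, and EC50 is the concentration giving 50% inhibition of CPE. Values are means of 2–4 separate experiments.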

Influenza A virus [5] = test: Antiviral activity against 1 infective dose of influenza A virus A/St. Petersburg/34/72 (H3N2) infected in dog MDCK cells assessed as virus-induced cytopathic effect after 48 hrs; type: functional, organism-based; method in brief: as §1
[6] = test system: influenza A virus A/St. Petersburg/34/72 (H3N2); test: Therapeutic index, ratio of CC50 for dog MDCK cells to EC50 for 1 infective dose of influenza A virus A/St. Petersburg/34/72 (H3N2); type: cell-based; settings: read-out: Ratio CC50/EC50
[7] = Cytotoxicity against dog MDCK cells after 48 hrs by MTT assay; type: cell-based, Canis lupus familiaris
Method in brief: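 MDCK cells were incubated with compound at various concentrations for 48 h. CC50 is the concentration causing 50% reduction of cell viability. Values are means of 2–4 separate experiments.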

H3N2 subtype [8] = test: Antiviral activity against Influenza A virus (A/Aichi/2/1968(H3N2))-infected in Balb/c mouse at 0.1 LD50/dose, sc for 5 times measured after 7 to 14 days; type: functional, organism-based
Method in brief: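 Balb/c mice of both sexes, 10 per group, were infected intranasally with mouse-adapted virus. […] Vehicle controls received the same schedule. Survivors were counted on days 7 and 14.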

H3N2 subtype [9] = test: Antiviral activity against Influenza A virus (A/Aichi/2/1968(H3N2))-infected in Balb/c mouse at </= 100 mg/kg, sc after 7 to 14 days; type: functional, organism-based; parameters: dose 100 mg/kg
Mus musculus [10] = test: Sub-acute toxicity in Balb/c mouse assessed as survival at 1000 mg/kg, sc after 10 days; type: organism-based; parameters: dose 1000 mg/kg, route subcutaneous; settings: in vivo, 240 h
Method in brief: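 Four male Balb/c mice each received a single SC dose of 1000 mg/kg in saline/DMSO 4:1. Survival was followed for at least 10 days.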

Mus musculus [11] = test: Sub-acute toxicity in Balb/c mouse assessed as behavioural change at 300 mg/kg, sc administered for 6 days measured on day 10; type: organism-based; parameters: dose 300 mg/kg, route subcutaneous; settings: in vivo, 144 h
Method in brief: (§2)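 Four mice, two of each sex, were given 300 mg/kg SC daily for 6 days. Behaviour and body weight were assessed at day 10.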

Mus musculus [12] = test: Sub-acute toxicity in Balb/c mouse assessed as change in body weight at 300 mg/kg, sc administered for 6 days measured on day 10; type: organism-based; parameters: dose 300 mg/kg, route subcutaneous; settings: in vivo, 144 h; method in brief: as §2

Row | Compound | selectivity ratio [1] | LD50 at 120 h [2] | Activity (Influenza A virus [3]) | EC50 (Influenza A virus [4]) | EC50 (Influenza A virus [5]) | selectivity ratio [6] | CC50 at 48 h [7] | Activity (H3N2 subtype [8]) | Activity (H3N2 subtype [9]) | Activity (Mus musculus [10]) | Activity (Mus musculus [11]) | Activity (Mus musculus [12])
1 | CCCCCCCCCCC(=O)N(CC(C)/C(=N\c1ccccc1)Nc1ccccc1)c1ccccc1.Cl (racemic) | 128 | 3500 mg/kg | Active | 7.3 µM | 1.82 µM | 514 | 936 µM | Active | inactive | – | – | –
2 | CCCCCCCCCCCCC(=O)N(CC(C)/C(=N\c1ccccc1)Nc1ccccc1)c1ccccc1.Cl (racemic) | 32 | 4000 mg/kg | – | 27.8 µM | 6.95 µM | 128 | 890 µM | Active | inactive | – | – | –
3 | CCCCCCCCCCCCCCCCCC(=O)N(CC(C)/C(=N\c1ccccc1)Nc1ccccc1)c1ccccc1 (racemic) | 17 | – | – | 72 µM | 15.6 µM | 80 | 1240 µM | – | – | – | – | –
4 | CC(CNc1ccccc1)/C(=N\c1ccccc1)Nc1ccccc1 (racemic) | – | – | – | ≥ 200 µM | ≥ 200 µM | – | 85 µM | – | – | – | – | –
5 | CC(CN(C(=O)c1ccccc1)c1ccccc1)/C(=N\c1ccccc1)Nc1ccccc1 (racemic) | – | – | – | ≥ 200 µM | > 100 µM | < 2.85 | 286 µM | – | – | – | – | –
6 | CC(=O)N(CC(C)/C(=N\c1ccccc1)Nc1ccccc1)c1ccccc1 (racemic) | – | – | – | ≥ 200 µM | 68 µM | 2.25 | 153 µM | – | – | – | – | –
7 | CCCC(=O)N(CC(C)/C(=N\c1ccccc1)Nc1ccccc1)c1ccccc1 (racemic) | 2.2 | – | – | 98 µM | 24 µM | 9 | 216 µM | – | – | – | – | –
8 | CCCCCCCCC(=O)N(CC(C)/C(=N\c1ccccc1)Nc1ccccc1)c1ccccc1.Cl (racemic) | 125 | 3000 mg/kg | Active | 1.98 µM | 0.95 µM | 260 | 247 µM | Active | inactive | Non-toxic | Non-toxic | Non-toxic
9 | N=C(N)CCNC(=O)[C@@H]1CC[C@H](N)C1 [(1R,3S)-AMIDINOMYCIN] | – | 10 mg/kg | – | – | – | – | – | – | – | – | – | –
10 | CC(N)C12CC3CC(CC(C3)C1)C2 (stereo not drawn) [RIMANTADINE] | 32 | 175 mg/kg | – | 43.5 µM | 5.45 µM | 256 | 1400 µM | – | Active | – | – | –
